Experimental data published in ChEMBL document CHEMBL1123503, “Synthesis and biological activity of 3-amino-5-(3,5-diamino-6-chloropyrazin-2-yl)-1,2,4-oxadiazole: an amiloride prodrug” (1986).
Values joined by “and” are separate entries in the source; they are usually repeats but may differ in a detail not shown here. Equal values may be shown once.

Experiments:
Rattus norvegicus [1] = test: Compound was evaluated for diuretic activity determined by the ability to induce electrolytic excretion (Na+) at a time period of 0-5 hr for dose 27 mg/kg; format: functional, Urine
Method in brief: (§1)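 Female Sprague-Dawley rats weighing 160-170 g were dosed orally at 3, 9, 27 or 81 mg/kg, housed three per cage, with three cages per dose. Urinary Na+, K+ and Cl- (mequiv × 100) and urine volume (mL) were measured over 0-5 h and 0-24 h after dosing. A placebo group was run alongside.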

Rattus norvegicus [2] = test: Compound was evaluated for diuretic activity determined by the ability to induce electrolytic excretion (Cl-) at a time period of 0-24 hr for dose 9 mg/kg; format: functional, Urine; method in brief: as §1
Rattus norvegicus [3] = test: Urine volumes was determined in Sprague-Dawley rats at time period of 0-5 hours at 27 mg/kg; format: functional
Method in brief: (§2)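 Female Sprague-Dawley rats (160-170 g) were dosed orally at 3-81 mg/kg, with a placebo group. Housing was three rats per cage and three cages per dose. Urinary Na+, K+ and Cl- (mequiv × 100) and urine volume were measured over 0-5 h and 0-24 h.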

Rattus norvegicus [4] = test: Compound was evaluated for diuretic activity determined by the ability to induce electrolytic excretion (K+) at a time period of 0-24 hr for dose 27 mg/kg; format: functional, Urine; method in brief: as §1
Rattus norvegicus [5] = test: Compound was evaluated for diuretic activity determined by the ability to induce electrolytic excretion (K+) at a time period of 0-24 hr for dose 9 mg/kg; format: functional, Urine; method in brief: as §1
Rattus norvegicus [6] = test: Urine volumes was determined in Sprague-Dawley rats at time period of 0-5 hours at 9 mg/kg; format: functional; method in brief: as §2
Rattus norvegicus [7] = test: Compound was evaluated for diuretic activity determined by the to induce electrolytic excretion (Cl-) at a time period of 0-24 hr for dose 81 mg/kg; format: functional, Urine; method in brief: as §1
Rattus norvegicus [8] = test: Compound was evaluated for diuretic activity determined by the ability to induce electrolytic excretion (Na+) at a time period of 0-24 hr for dose 9 mg/kg; format: functional, Urine; method in brief: as §1
Rattus norvegicus [9] = test: Urine volumes was determined in Sprague-Dawley rats at time period of 0-5 hours at 3 mg/kg; format: functional; method in brief: as §2
Rattus norvegicus [10] = test: Compound was evaluated for diuretic activity determined by the ability to induce electrolytic excretion (Cl-) at a time period of 0-5 hr for dose 9 mg/kg; format: functional, Urine; method in brief: as §1
Rattus norvegicus [11] = test: Compound was evaluated for diuretic activity determined by the ability to induce electrolytic excretion (Cl-) at a time period of 0-24 hr for dose 27 mg/kg; format: functional, Urine; method in brief: as §1
Rattus norvegicus [12] = test: Compound was evaluated for diuretic activity determined by the ability to induce electrolytic excretion (K+) at a time period of 0-24 hr for dose 3 mg/kg; format: functional, Urine; method in brief: as §1
Rattus norvegicus [13] = test: Compound was evaluated for diuretic activity determined by the ability to induce electrolytic excretion (Cl-) at a time period of 0-5 hr for dose 3 mg/kg; format: functional, Urine; method in brief: as §1
Rattus norvegicus [14] = test: Compound was evaluated for diuretic activity determined by the ability to induce electrolytic excretion (K+) at a time period of 0-24 hr for dose 81 mg/kg; format: functional, Urine; design: unit: mequiv × 100; method in brief: as §1
Rattus norvegicus [15] = test: Compound was evaluated for diuretic activity determined by the ability to induce electrolytic excretion (K+) at a time period of 0-5 hr for dose 9 mg/kg; format: functional, Urine; method in brief: as §1
Rattus norvegicus [16] = test: Compound was evaluated for diuretic activity determined by the ability to induce electrolytic excretion (Cl-) at a time period of 0-5 hr for dose 81 mg/kg; format: functional, Urine; method in brief: as §1
Rattus norvegicus [17] = test: Compound was evaluated for diuretic activity determined by the ability to induce electrolytic excretion (Na+) at a time period of 0-24 hr for dose 81 mg/kg; format: functional, Urine; method in brief: as §1
Rattus norvegicus [18] = test: Compound was evaluated for diuretic activity determined by the ability to induce electrolytic excretion (K+) at a time period of 0-5 hr for dose 27 mg/kg; format: functional, Urine; method in brief: as §1
Rattus norvegicus [19] = test: Compound was evaluated for diuretic activity determined by the ability to induce electrolytic excretion (K+) at a time period of 0-5 hr for dose 3 mg/kg; format: functional, Urine; method in brief: as §1
Rattus norvegicus [20] = test: Compound was evaluated for diuretic activity determined by the ability to induce electrolytic excretion (Na+) at a time period of 0-5 hr for dose 81 mg/kg; format: functional, Urine; method in brief: as §1
Rattus norvegicus [21] = test: Compound was evaluated for diuretic activity determined by the ability to induce electrolytic excretion (K+) at a time period of 0-5 hr for dose 81 mg/kg; format: functional, Urine; method in brief: as §1
Rattus norvegicus [22] = test: Compound was evaluated for diuretic activity determined by the ability to induce electrolytic excretion (Na+) at a time period of 0-5 hr for dose 3 mg/kg; format: functional, Urine; method in brief: as §1
Rattus norvegicus [23] = test: Urine volumes was determined in Sprague-Dawley rats at time period of 0-5 hours at 81 mg/kg; format: functional; method in brief: as §2
Rattus norvegicus [24] = test: Compound was evaluated for diuretic activity determined by the ability to induce electrolytic excretion (Na+) at a time period of 0-24 hr for dose 3 mg/kg; format: functional, Urine; method in brief: as §1
Rattus norvegicus [25] = test: Compound was evaluated for diuretic activity determined by the ability to induce electrolytic excretion (Cl-) at a time period of 0-5 hr for dose 27 mg/kg; format: functional, Urine; method in brief: as §1
Rattus norvegicus [26] = test: Compound was evaluated for diuretic activity determined by the ability to induce electrolytic excretion (Na+) at a time period of 0-5 hr for dose 9 mg/kg; format: functional, Urine; method in brief: as §1
Rattus norvegicus [27] = test: Compound was evaluated for diuretic activity determined by the ability to induce electrolytic excretion (Na+) at a time period of 0-24 hr for dose 27 mg/kg; format: functional, Urine; method in brief: as §1
Rattus norvegicus [28] = test: Compound was evaluated for diuretic activity determined by the ability to induce electrolytic excretion (Cl-) at a time period of 0-24 hr for dose 3 mg/kg; format: functional, Urine; method in brief: as §1
Canis familiaris [29] = test: Diuretic activity in mongrel dog was determined by the ability to induce electrolytic excretion (K+) at a time period of 0-5 hr after administration of 5 mg/kg dose.
Rattus norvegicus [30] = test: Urine volumes in Sprague-Dawley rats was determined at time period of 0-5 hours dose 9 mg/kg; format: functional; method in brief: as §1
Canis familiaris [31] = test: Diuretic activity in mongrel dog was determined by the ability to induce electrolytic excretion (CL-) at a time period of 0-5 hr after administration of 5 mg/kg dose.
Rattus norvegicus [32] = test: Compound was evaluated for diuretic activity determined by the ability of to induce electrolytic excretion (Cl-) at a time period of 0-24 hr for dose 3 mg/kg; format: functional, Urine; method in brief: as §1
Canis familiaris [33] = test: Compound was evaluated for urinary levels (mg) after administration at time period
Rattus norvegicus [34] = test: Urine volumes in Sprague-Dawley rats was determined at time period of 0-5 hours dose 3 mg/kg; format: functional; method in brief: as §1
Canis familiaris [35] = test: Compound was evaluated for percentage recovery from urine after administration of 0.3 mg/kg dose; format: functional, organism-based; design: dose 0.3 mg/kg; settings: Canis lupus familiaris
Method in brief: (§3)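 Catheterized mongrel dogs (average 14-16 kg, 6 per group) were given oral doses of 0.1-1.0 mg/kg. Urine was collected at 0-6 h and 6-24 h. Each 1-mL aliquot was partitioned between saturated Na2CO3 and ethyl acetate, and the organic phase was back-extracted into 0.5 N HCl. Amiloride in the acid phase was read spectrofluorometrically (excitation 365 nm, emission 420 nm). Results are mean ± SD, with % recovery.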

Canis familiaris [36] = test: Diuretic activity in mongrel dog was determined by the ability to induce electrolytic excretion (Na+) at a time period of 0-5 hr after administration of 5 mg/kg dose.
Rattus norvegicus [37] = test: Urine volumes in Sprague-Dawley rats was determined at time period of 0-5 hours dose 27 mg/kg; format: functional; method in brief: as §1
Rattus norvegicus [38] = test: Compound was evaluated for diuretic activity determined by the ability to induce electrolytic excretion (Cl-) at a time period of 0-24 hr for dose 81 mg/kg; format: functional, Urine; method in brief: as §1
Canis familiaris [39] = test: Compound was evaluated for percentage recovery from urine after administration of 0.1 mg/kg dose; format: functional, organism-based; design: dose 0.1 mg/kg; settings: Canis lupus familiaris; method in brief: as §3
Rattus norvegicus [40] = test: Urine volumes in Sprague-Dawley rats was determined at time period of 0-5 hours dose 81 mg/kg; format: functional; method in brief: as §1
Rattus norvegicus [41] = test: Urine volumes in Sprague-Dawley rats was determined at time period of 0-5 hours at 27 mg/kg; format: functional; method in brief: as §1
Rattus norvegicus [42] = test: Urine volumes in Sprague-Dawley rats was determined at time period of 0-5 hours at 3 mg/kg; format: functional; method in brief: as §1
Rattus norvegicus [43] = test: Urine volumes in Sprague-Dawley rats was determined at time period of 0-5 hours at 81 mg/kg; format: functional; method in brief: as §1
Rattus norvegicus [44] = test: Urine volumes in Sprague-Dawley rats was determined at time period of 0-5 hours at 9 mg/kg; format: functional; method in brief: as §1
Rattus norvegicus [45] = test: Compound was evaluated for diuretic activity to induce electrolytic excretion (Cl-) at a time period of 0-24 hr for dose 3 mg/kg; format: functional, Urine; method in brief: as §2
Rattus norvegicus [46] = test: Urine volumes was determined at time period of 0-5 hours for dose 27 mg/kg; format: functional; method in brief: as §2
Rattus norvegicus [47] = test: Urine volumes was determined at time period of 0-5 hours for dose 9 mg/kg; format: functional; method in brief: as §2

SMILES | Diuretic effect (Rattus norvegicus [1]) | Diuretic effect (Rattus norvegicus [2]) | Diuretic effect (Rattus norvegicus [4]) | Diuretic effect (Rattus norvegicus [5]) | Diuretic effect (Rattus norvegicus [8]) | Diuretic effect (Rattus norvegicus [10]) | Diuretic effect (Rattus norvegicus [11]) | Diuretic effect (Rattus norvegicus [12]) | Diuretic effect (Rattus norvegicus [13]) | Diuretic effect (Rattus norvegicus [14]) | Diuretic effect (Rattus norvegicus [15]) | Diuretic effect (Rattus norvegicus [16]) | Diuretic effect (Rattus norvegicus [17]) | Diuretic effect (Rattus norvegicus [18]) | Diuretic effect (Rattus norvegicus [19]) | Diuretic effect (Rattus norvegicus [20]) | Diuretic effect (Rattus norvegicus [21]) | Diuretic effect (Rattus norvegicus [22]) | Diuretic effect (Rattus norvegicus [24]) | Diuretic effect (Rattus norvegicus [25]) | other results
CN(C)c1nc(N)c(-c2nc(N)[n+](C)o2)nc1Cl.[I-] | 100 | 169 | 62 | 97 | 224 | 35 | 209 | 114 | 37 | 68 | 2 | 95 | 389 | 6 | 2 | 154 | 5 | 55 | 185 | 56 | Urine volume (Rattus norvegicus [3]): 29 mL; Urine volume (Rattus norvegicus [6]): 27 mL; Diuretic effect (Rattus norvegicus [7]): 322; Urine volume (Rattus norvegicus [9]): 26 mL; Urine volume (Rattus norvegicus [23]): 31 mL; Diuretic effect (Rattus norvegicus [26]): 60; Diuretic effect (Rattus norvegicus [27]): 299; Diuretic effect (Rattus norvegicus [28]): 153
Nc1noc(-c2nc(Cl)c(N)nc2N)n1 | 67 | 235 | 79 | 102 | 269 | 35 | 258 | 79 | 36 | 72 | 4 | 73 | 396 | 4 | 7 | 135 | 5 | 64 | 184 | 32 | Diuretic effect (Canis familiaris [29]): 0.9; Urine volume (Rattus norvegicus [30]): 28 mL; Diuretic effect (Canis familiaris [31]): 4.3; Diuretic effect (Rattus norvegicus [32]): 152; Urinary level (Canis familiaris [33]): 0.42 mg; Urine volume (Rattus norvegicus [34]): 24 mL; Recovery (Canis familiaris [35]): 24.2%; Diuretic effect (Canis familiaris [36]): 6.5; Urine volume (Rattus norvegicus [37]): 26 mL; Diuretic effect (Rattus norvegicus [38]): 344; Recovery (Canis familiaris [39]): 36.2% and 22.4%; Diuretic effect (Rattus norvegicus [26]): 69; Diuretic effect (Rattus norvegicus [27]): 292; Urine volume (Rattus norvegicus [40]): 25 mL
C[n+]1oc(-c2nc(Cl)c(N)nc2N)nc1N.[I-] | 104 | 204 | 89 | 92 | 296 | 39 | 277 | 139 | 28 | 96 | 2 | 95 | 433 | 4 | 3 | 135 | 7 | 17 | 281 | 49 | Urine volume (Rattus norvegicus [41]): 27 mL; Urine volume (Rattus norvegicus [42]): 25 mL; Urine volume (Rattus norvegicus [43]): 29 mL; Diuretic effect (Rattus norvegicus [38]): 326; Urine volume (Rattus norvegicus [44]): 25 mL; Diuretic effect (Rattus norvegicus [26]): 79; Diuretic effect (Rattus norvegicus [27]): 389; Diuretic effect (Rattus norvegicus [28]): 203
N=C(N)NC(=O)c1nc(Cl)c(N)nc1N [AMILORIDE] | 180 | 176 | 82 | 67 | 207 | 96 | 180 | 83 | 90 | 47 | 6 | 93 | 458 | 7 | 5 | 158 | 6 | 156 | 153 | 105 | Urine volume (Rattus norvegicus [3]): 36 mL; Urine volume (Rattus norvegicus [6]): 33 mL; Diuretic effect (Rattus norvegicus [45]): 139; Urine volume (Rattus norvegicus [9]): 35 mL; Urinary level (Canis familiaris [33]): 0.41 mg; Diuretic effect (Rattus norvegicus [46]): 3.4; Recovery (Canis familiaris [35]): 29.3%; Diuretic effect (Rattus norvegicus [38]): 328; Recovery (Canis familiaris [39]): 41.4% and 40%; Urine volume (Rattus norvegicus [23]): 28 mL; Diuretic effect (Rattus norvegicus [26]): 162; Diuretic effect (Rattus norvegicus [27]): 206; Diuretic effect (Rattus norvegicus [47]): 1
